GASC-1 inh = inhibitors of human GASC-1 (JMJD2C) demethylase; AID 2099; GST-JMJD2C(1-420) H3K9me3 demethylation, DELFIA europium; actives 0.069% (n = 330,000); inhibition, % at 2.35 µM; Q9H3R0;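 active = more than half of a compound's replicate wells show inhibition beyond 50%, single wells judged on their own value; inconclusive = some, but no more than half, of replicates pass 50% inhibition; inactive = no replicate passes 50% inhibition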;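 also: signal counts dimethyl H3K9 product captured on neutravidin plate; 0% = median of DMSO wells and 100% = 0.3 times that DMSO median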
Target sequence (Q9H3R0 1-420 limits assumed): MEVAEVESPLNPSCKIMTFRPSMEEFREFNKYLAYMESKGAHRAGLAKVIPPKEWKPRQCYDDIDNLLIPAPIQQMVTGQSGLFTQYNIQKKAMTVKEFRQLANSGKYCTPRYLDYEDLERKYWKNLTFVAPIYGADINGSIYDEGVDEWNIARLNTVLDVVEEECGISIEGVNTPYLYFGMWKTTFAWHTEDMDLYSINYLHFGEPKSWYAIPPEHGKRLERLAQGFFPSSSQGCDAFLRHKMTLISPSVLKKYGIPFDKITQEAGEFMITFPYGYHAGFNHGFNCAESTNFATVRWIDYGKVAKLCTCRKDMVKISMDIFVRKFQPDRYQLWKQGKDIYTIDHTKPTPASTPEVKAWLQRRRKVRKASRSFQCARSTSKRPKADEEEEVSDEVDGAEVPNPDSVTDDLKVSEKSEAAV
GSTO1 counter = counter-screen for RBBP9 inhibitors: inhibitors of human GSTO1. P78417. recombinant GSTO1, activity-based probe fluorescence polarization. inhibition, % at 5.96 µM. actives 1.1% (n = 300,000). AID 1974;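 active = inhibition above the campaign mean inhibition plus 3 SD, cut at about 35% in these data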;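 also: 0% = GSTO1-1 with DMSO and 100% = wells lacking GSTO1-1 enzyme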
Apaf-1 inh = blocks human Apaf-1 apoptosome activity | inhibition, % at 20 µM | actives 0.71% (n = 330,000) | reconstituted apoptosome caspase-3 activity, DEVD-Rh110 fluorescence; active = inhibition of at least 40% at 20 µM;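 also: plate controls were DMSO wells for no effect and DEVD-CHO caspase inhibitor wells for full effect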
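Assay system: Apoptosome proteins | Medium: pH 7.5 Hepes buffer with CHAPS, BSA, DTT | Also added: Cytochrome c and DEVD-Rh110 substrate | Times: 30 min plus 50 min, RT | Detection: Rhodamine 110 fluorescence at Ex 480/Em 540 nm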
PAD4 inh = blocks human protein arginine deiminase 4 | inhibition, % at 6.36 µM | Q9UM07 | actives 0.41% (n = 330,000) | recombinant PAD4, RCA probe fluorescence polarization;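 active = percent inhibition above a cutoff equal to the mean of all tested compounds plus 3 SD, cut at about 15% in these data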;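 also: 0% = PAD4 with RCA probe and DMSO and 100% = probe without PAD4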
SUMO HTRF inh = blocks human SUMOylation mediated by UBC9. P63279. HTRF SUMOylation assay, SAE1/SAE2 + UBC9, in vitro. inhibition, % at 35 µM. actives 0.36% (n = 290,000); in the data active = inhibition above about 50%, passing the limit was not always enough; inconclusive = no clear call, values can overlap the other calls
Target sequence (P63279 whole entry, looked up): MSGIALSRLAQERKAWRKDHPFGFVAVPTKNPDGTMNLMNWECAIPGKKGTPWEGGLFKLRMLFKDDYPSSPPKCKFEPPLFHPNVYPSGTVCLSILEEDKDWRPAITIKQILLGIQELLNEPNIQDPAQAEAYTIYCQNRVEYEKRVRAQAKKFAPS
TDP2 absorb = TDP2 (human) inhibition, absorbance primary screen. actives 0.34% (n = 370,000). recombinant TDP2, T5PNP hydrolysis, p-nitrophenol absorbance 415 nm. inhibition, % at 12.8 µM. AID 720702;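 active = inhibition above the mean of all tested compounds plus 3 SD, set per campaign, cut at about 25% in these data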;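 also: 0% = DMSO with enzyme and 100% = buffer with substrate but no TDP2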
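Test system: human TDP2 enzyme; Input: 120 nM TDP2 per well; Buffer or medium: Mg2+-containing Tris-HCl buffer, pH 7.5; Reagent: 5 mM T5PNP; Dosing: 12.8 µM single point, 1% DMSO; Incubation: reaction 2 h, 37 °C; Detection: p-Nitrophenol epi absorbance; Read-out: % inhibition relative to enzyme-containing and enzyme-free wells; Replicates: single well per compound.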
GSTO1 confirm = GSTO1 (human) inhibition, confirmation | recombinant GSTO1, probe fluorescence polarization | shares compounds with GSTO1 counter | actives 54% (n = 2,400) | inhibition, % at 5.96 µM;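 active = inhibition above the primary screen's cutoff, its mean inhibition plus 3 SD, cut at about 35% in these data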;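 also: loss of polarization as inhibitors block binding of rhodamine sulfonate ester activity probe; 0% = GSTO1 with DMSO and 100% = wells lacking GSTO1 enzyme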
PAD4 confirm = PAD4 (human) inhibition, confirmed; actives 28% (n = 1,200); inhibition, % at 6.36 µM; shares compounds with PAD4 inh; recombinant PAD4, RCA probe fluorescence polarization;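 active = mean inhibition across replicates above the hit cutoff set by the earlier primary screen, cut at about 15% in these data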;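 also: inhibitors block active-site labeling by the probe so polarization falls; 0% = PAD4 with probe and DMSO and 100% = probe without PAD4 enzyme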
Apaf-1 inh conf = confirmation of Apaf-1 inhibitors. shares compounds with Apaf-1 inh. reconstituted apoptosome, caspase-3 DEVD-Rh110 fluorescence. inhibition, % at 20 µM. actives 25% (n = 1,800). AID 504614;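 active = mean inhibition of at least 40% at 20 µM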;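 also: plate controls were DMSO wells for no effect and DEVD-CHO caspase inhibitor control wells for full effect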
Rh110 interf inh = Rh110 signal interference in Apaf-1 inhibitor counter-screen; AID 504615; activation (fluorescence interference), % at 20 µM; Rh110 fluorescence interference, quenched caspase reaction; 1,800 tested, under 10 active; shares compounds with Apaf-1 inh;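 active = signal rise of 40% or more at 20 µM, treated as a fluorescence artifact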
Fluor interf inh = Apaf-1 inhibitor counter-screen fluorescence artifact. shares compounds with Apaf-1 inh. fluorescence interference counterscreen, Apaf-1 assay format. IC50, µM. 460 tested, under 10 active. AID 588538; call rule not given here
Active calls of the source: *. An excerpt weighted towards active compounds, which were near 1.6% of everything screened.

`CN1CCN(C2=C(NS(=O)(=O)c3ccccc3)C(=O)c3ccccc3C2=O)CC1` gave GASC-1 inh 10, GSTO1 counter 46*, Apaf-1 inh 79*, PAD4 inh 1, SUMO HTRF inh 29, GSTO1 confirm 10, Apaf-1 inh conf 45*, Rh110 interf inh 6 and Fluor interf inh >100.
`CC(C)=CCC[C@@]1(C(=O)O)[C@H]2CC=C(CO)[C@@H]1CC/C(C)=C/CC/C(C)=C/C2` gave TDP2 absorb 3.
CCN(CC)c1ccc(N=C2C(=O)Nc3ccccc32)cc1 was read as GASC-1 inh 2, GSTO1 counter 85*, Apaf-1 inh 47*, PAD4 inh 13, SUMO HTRF inh 30, TDP2 absorb 5, GSTO1 confirm 4, Apaf-1 inh conf 15 and Rh110 interf inh 1.
Screening COc1ccc(NS(=O)(=O)c2cccc(C(=O)NCC(c3ccccc3)N(C)C)c2)cc1 (stereo not drawn) returned GASC-1 inh -18, GSTO1 counter 2, Apaf-1 inh 22, PAD4 inh -5 and TDP2 absorb -7.
Screening O=C(Nc1ccccc1)Nc1nc2ncccn2c1-c1ccc(F)cc1 returned TDP2 absorb -13.
CN(C)c1ccc(NC(=O)Oc2ccccc2)cc1 was read as GASC-1 inh -4, GSTO1 counter 39*, Apaf-1 inh 48*, PAD4 inh 17*, SUMO HTRF inh -116, TDP2 absorb 10, GSTO1 confirm 7, PAD4 confirm -2, Apaf-1 inh conf 11 and Rh110 interf inh 3.
Cc1[nH]n(-c2ccccc2)c(=O)c1/C=N/O was read as GASC-1 inh -3, GSTO1 counter 11, Apaf-1 inh -6, PAD4 inh -6, SUMO HTRF inh -8 and TDP2 absorb 15.
`CC(=O)N1CCN(C2=NC(=O)N(c3ccc(Br)cc3)C(=O)C2)CC1` gave TDP2 absorb 7.
`O=C(CNC(=O)c1ccc(Br)cc1)N=Nc1c(O)[nH]c2ccc([N+](=O)[O-])cc12` gave GASC-1 inh -11, GSTO1 counter 19, Apaf-1 inh 11, PAD4 inh 1, SUMO HTRF inh 27 and TDP2 absorb -10.
Screening O=C(NC1CCCC1)c1ccc2nc(-c3ccco3)c(-c3ccco3)nc2c1 returned GASC-1 inh 27, GSTO1 counter 63*, Apaf-1 inh 44*, PAD4 inh 7, SUMO HTRF inh 51*, GSTO1 confirm 38*, Apaf-1 inh conf 19 and Rh110 interf inh -2.
COc1ccc(C(=O)c2coc3c2C(=O)C(=O)c2ccccc2-3)cc1 was read as GASC-1 inh 10, GSTO1 counter 24, Apaf-1 inh 20, PAD4 inh -11, SUMO HTRF inh 16 and TDP2 absorb 15.
Screening COc1cc(/C=C2/C(=O)N(c3cccc(Br)c3)N=C2C)cc(OC)c1O returned GASC-1 inh 1, GSTO1 counter 42*, Apaf-1 inh 82*, PAD4 inh 27*, SUMO HTRF inh -3, TDP2 absorb 8, GSTO1 confirm 6, PAD4 confirm 1, Apaf-1 inh conf 18 and Rh110 interf inh -1.
`CCOc1ccc(CNC2CCCc3ccccc32)cc1` (stereo not drawn) gave GASC-1 inh -5, GSTO1 counter 1, Apaf-1 inh 9, PAD4 inh -2, SUMO HTRF inh -13 and TDP2 absorb -9.
For CC/C(=N/Nc1ccccc1C)c1cnnc(SC)n1 the results were GASC-1 inh 6, GSTO1 counter 44*, Apaf-1 inh 41*, PAD4 inh -4, SUMO HTRF inh 19, TDP2 absorb -3, GSTO1 confirm 2, Apaf-1 inh conf 2 and Rh110 interf inh -8.
For CCOC(=O)[C@@]12CN(C(=O)OC(C)(C)C)CC=C1N(Cc1ccc(OC)cc1)C(=O)[C@H]2CC(=O)NCc1cccs1 the results were TDP2 absorb 2.
For COc1ccc(C(c2c(C)[nH]n(C(N)=S)c2=O)C(C#N)C#N)cc1 (stereo not drawn) the results were GASC-1 inh -1, GSTO1 counter 12, Apaf-1 inh 4, PAD4 inh 1, SUMO HTRF inh 16 and TDP2 absorb 9.
For COc1ccc(C(CCN2CCN(c3ccccc3)CC2)c2c(OC)cc(OC)c3c(-c4ccccc4)cc(=O)oc23)cc1 (stereo not drawn) the results were GASC-1 inh -11, GSTO1 counter -4, Apaf-1 inh 16, PAD4 inh 0, SUMO HTRF inh -16 and TDP2 absorb 1.
CCCCCOC(=O)c1c(N)n(CCOC)c2nc3ccccc3nc12 was read as GASC-1 inh -3, GSTO1 counter 65*, Apaf-1 inh 94*, PAD4 inh 26*, SUMO HTRF inh 27, TDP2 absorb 14, GSTO1 confirm 18, PAD4 confirm -10, Apaf-1 inh conf 27 and Rh110 interf inh 13.
For Nc1cc2nc3ccccc3oc-2cc1=O the results were GSTO1 counter 68*, Apaf-1 inh 48*, PAD4 inh 28*, SUMO HTRF inh 21, TDP2 absorb 13, GSTO1 confirm 50* and PAD4 confirm -1.
`COC(=O)[C@H](C(C)C)N1Cc2nnn(Cc3ccccc3)c2-c2cc(F)ccc2S1(=O)=O` gave TDP2 absorb 1.
`Cc1ccc2nsnc2c1N` gave GASC-1 inh -1, GSTO1 counter 15, Apaf-1 inh -4, PAD4 inh -14, SUMO HTRF inh 19 and TDP2 absorb 10.
Nc1cc2nsnc2cc1Br was read as GASC-1 inh -5, GSTO1 counter 92*, Apaf-1 inh 98*, PAD4 inh 78*, SUMO HTRF inh 100*, TDP2 absorb 92*, GSTO1 confirm 91*, PAD4 confirm 53*, Apaf-1 inh conf 99*, Rh110 interf inh 6 and Fluor interf inh >100.
COC(=O)c1ccccc1NC1=C/C(=N\S(=O)(=O)c2ccc(C(=O)O)cc2)c2ccccc2C1=O was read as GASC-1 inh 18, GSTO1 counter 86*, Apaf-1 inh 95*, PAD4 inh 25*, SUMO HTRF inh 92*, GSTO1 confirm 85*, PAD4 confirm 66*, Apaf-1 inh conf 97*, Rh110 interf inh 4 and Fluor interf inh >100.
C=CC[C@H]1c2ccccc2[C@H]2N3N=Cc4ccccc4[C@H]3[C@H](CCc3ccccc3)C(=O)N2N1C(=O)c1ccccc1 was read as TDP2 absorb -16.
`CC(C)CN1C(=O)C[C@@]2(C(=O)N(C)c3ccc(NS(=O)(=O)C4CC4)cc32)C1c1ccccc1` (stereo partly drawn) gave TDP2 absorb 15.

Source: PubChem BioAssay
